In general, IC50 refers to the concentration at which inhibition is half-maximal.

The values below come from ChEMBL document CHEMBL3867440, “Hernandezine, a Bisbenzylisoquinoline Alkaloid with Selective Inhibitory Activity against Multidrug-Resistance-Linked ATP-Binding Cassette Drug Transporter ABCB1” (J Nat Prod, 2016).

Data set [1] addresses T1, ATP-dependent translocase ABCB1 (Homo sapiens, UniProt P08183). The data set is described as follows: Inhibition of ABCB1 in human KBV1 cells assessed as potentiation of doxorubicin-induced cytotoxicity by measuring doxorubicin resistance ratio at 200 nM after 72 hrs by MTT assay relative to parental KB-3-1 cells (reference value: 34). It is filed as cell-based. As to conditions: kbv1, 72 h, 0.2 µM; call rule not given here. An outline of the steps:
(§1)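 Cells were kept in drug-free DMEM with 10% FCS for 7 days before assay, then plated at 5000 cells/well for 24 h. Drug at various concentrations was added with a nontoxic fixed level of modulator for 72 h, and the read-out was MTT. IC50 came from fitted curves (≥3 experiments). RR = IC50 of the resistant line / IC50 of the parental line.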

The target in data set [2] is T1, ATP-dependent translocase ABCB1. The experiment in a line: Inhibition of ABCB1 in human NCI-ADR-RES cells assessed as potentiation of vincristine-induced cytotoxicity by measuring vincristine resistance ratio at 50 nM after 72 hrs by MTT assay relative to parental OVCAR8 cells (reference value: 435). It counts as cell-based. Particulars: ovcar-8, 72 h, 0.05 µM. An outline of the steps: as §1

For data set [3] the target is unchanged. The data set is described as follows: Inhibition of ABCB1 in human NCI-ADR-RES cells assessed as potentiation of vincristine-induced cytotoxicity by measuring vincristine resistance ratio at 200 nM after 72 hrs by MTT assay relative to parental OVCAR8 cells (reference value: 435). It is filed as cell-based. As to conditions: ovcar-8, 72 h, 0.2 µM. In a few lines:
as §1
(In general: Formazan colour is commonly taken as a measure of viable cells.)

For data set [4] the target is unchanged. The experiment in a line: Inhibition of ABCB1 in human KBV1 cells assessed as potentiation of colchicine-induced cytotoxicity by measuring colchicine resistance ratio at 100 nM after 72 hrs by MTT assay relative to parental KB-3-1 cells (reference value: 55). It is filed as cell-based. As to conditions: kbv1, 72 h, 0.1 µM. In a few lines: as §1
Data set [5] has the same target. The data set is described as follows: Inhibition of human ABCB1-mediated efflux transfected in HEK293 cells assessed as accumulation of fluorescent dye by calcein-AM dye based FACS analysis. It counts as cell-based. An outline of the steps:
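The HEK293 cells, transfected with human ABCB1 (parental HEK293 as control), were trypsinized and resuspended in IMDM with 5% FCS. Calcein-AM was added to 3 × 10^5 cells in 4 mL, with or without test compound (single 1 μM or a concentration series) or 3 μM tariquidar. Fluorescence was read immediately by flow cytometry. Results are the mean ± SEM of at least three experiments.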

Data set [6] relates to KB 3-1. The data set is described as follows: Induction of apoptosis in human KB-3-1 cells assessed as necrotic cells at 1 uM after 48 hrs by Annexin V-FITC/propidium iodide staining based FACS analysis (reference value: 0.7%). It is filed as functional. (In general: Flow cytometry measures light scatter and fluorescence of single cells or particles in a stream.)
Data set [7] addresses T1, ATP-dependent translocase ABCB1. The data set is described as follows: Inhibition of ABCB1 in human KBV1 cells assessed as potentiation of vincristine-induced cytotoxicity by measuring vincristine resistance ratio at 50 nM after 72 hrs by MTT assay relative to parental KB-3-1 cells (reference value: 356). As to conditions: kbv1, 72 h, 0.05 µM. It counts as cell-based. An outline of the steps:
as §1

Data set [8] shares this target. The experiment in a line: Inhibition of ABCB1 in human KBV1 cells assessed as potentiation of colchicine-induced cytotoxicity by measuring colchicine resistance ratio at 50 nM after 72 hrs by MTT assay relative to parental KB-3-1 cells (reference value: 55). It is filed as cell-based. As to conditions: kbv1, 72 h, 0.05 µM. In a few lines:
as §1

Data set [9] has the same target. The data set is described as follows: Inhibition of ABCB1 in human NCI-ADR-RES cells assessed as reduction of calcein efflux at 1 uM by -based FACS analysis. It is filed as cell-based. In a few lines: (§2)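 Trypsinized cells were resuspended in IMDM with 5% FCS. Calcein-AM was added to 3 × 10^5 cells in 4 mL IMDM, with or without 1 μM test compound or 3 μM tariquidar. Intracellular calcein fluorescence was read immediately by flow cytometry, with the drug-sensitive parental line run in parallel.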

Data set [10] shares this target. The data set is described as follows: Inhibition of ABCB1 in human KBV1 cells assessed as potentiation of vincristine-induced cytotoxicity by measuring vincristine resistance ratio at 100 nM after 72 hrs by MTT assay relative to parental KB-3-1 cells (reference value: 356). It is filed as cell-based. As to conditions: kbv1, 72 h, 0.1 µM. In a few lines:
as §1

The target is the same in data set [11]. The data set is described as follows: Inhibition of ABCB1 in human KBV1 cells assessed as potentiation of doxorubicin-induced cytotoxicity at 1 uM after 72 hrs by MTT assay. It counts as cell-based. Particulars: kbv1, 72 h. An outline of the steps:
(§3)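 The cells were kept in drug-free medium for 7 days. They were seeded at 5000 cells/well, allowed to attach for 24 h at 37 °C, then exposed to graded doxorubicin with or without 50–500 nM test compound or 1 μM tariquidar for a further 72 h. Viability was read by MTT. Results are means of at least three independent experiments.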

Data set [12] concerns KB 3-1. The data set is described as follows: Potentiation of colchicine-induced apoptosis in human KB-3-1 cells assessed as necrotic cells at 1 uM after 48 hrs by Annexin V-FITC/propidium iodide staining based FACS analysis (reference value: 4.9%). It is filed as functional.
Data set [13] addresses T1, ATP-dependent translocase ABCB1. The experiment in a line: Inhibition of ABCB1 in human KBV1 cells assessed as potentiation of colchicine-induced cytotoxicity by measuring colchicine resistance ratio at 200 nM after 72 hrs by MTT assay relative to parental KB-3-1 cells (reference value: 55). It counts as cell-based. As to conditions: kbv1, 72 h, 0.2 µM. An outline of the steps: as §1

Data set [14] relates to KB 3-1. The experiment in a line: Induction of apoptosis in human KB-3-1 cells assessed as early apoptotic cells at 1 uM after 48 hrs by Annexin V-FITC/propidium iodide staining based FACS analysis (reference value: 5.1%). It counts as functional.
The target of data set [15] is T1, ATP-dependent translocase ABCB1. The data set is described as follows: Inhibition of ABCB1 in human KBV1 cells assessed as reduction in Calcein-AM dye efflux 1 uM by FACS analysis. Particulars: kbv1, 1 µM. It is filed as cell-based. In a few lines:
as §2

Data set [16] has the same target. The data set is described as follows: Inhibition of ABCB1 in human NCI-ADR-RES cells assessed as potentiation of doxorubicin-induced cytotoxicity at 1 uM after 72 hrs by MTT assay. It counts as cell-based. In a few lines:
as §3

For data set [17] the target is unchanged. The data set is described as follows: Inhibition of human ABCB1 transfected in HEK293 cells assessed as potentiation of doxorubicin-induced cytotoxicity by measuring doxorubicin resistance ratio at 50 nM after 72 hrs by CCK8 assay relative to parental HEK293 cells (reference value: 96). As to conditions: hek293, 72 h, 0.05 µM. It is filed as cell-based.

For data set [18] the target is unchanged. The data set is described as follows: Inhibition of ABCB1 in human NCI-ADR-RES cells assessed as potentiation of doxorubicin-induced cytotoxicity by measuring doxorubicin resistance ratio at 200 nM after 72 hrs by MTT assay relative to parental OVCAR8 cells (reference value: 46). As to conditions: ovcar-8, 72 h, 0.2 µM. It is filed as cell-based. In a few lines:
as §1

For a further data set, the target named is ABCB1 (P-glycoprotein) (Homo sapiens, UniProt P08183). The experiment in a line: Induction of Vanadate-sensitive ABCB1 (unknown origin) assessed as increase in ATPase activity up to 1 uM by Pgp-glo assay relative to control. Particulars: read-out: FC. An outline of the steps: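 Vanadate-sensitive ABCB1 ATPase activity measured with the Pgp-Glo system as […], across 0–1 μM test compound. Points are means of at least three independent experiments.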
Chain of ABCB1 (P-glycoprotein) (P08183 whole entry): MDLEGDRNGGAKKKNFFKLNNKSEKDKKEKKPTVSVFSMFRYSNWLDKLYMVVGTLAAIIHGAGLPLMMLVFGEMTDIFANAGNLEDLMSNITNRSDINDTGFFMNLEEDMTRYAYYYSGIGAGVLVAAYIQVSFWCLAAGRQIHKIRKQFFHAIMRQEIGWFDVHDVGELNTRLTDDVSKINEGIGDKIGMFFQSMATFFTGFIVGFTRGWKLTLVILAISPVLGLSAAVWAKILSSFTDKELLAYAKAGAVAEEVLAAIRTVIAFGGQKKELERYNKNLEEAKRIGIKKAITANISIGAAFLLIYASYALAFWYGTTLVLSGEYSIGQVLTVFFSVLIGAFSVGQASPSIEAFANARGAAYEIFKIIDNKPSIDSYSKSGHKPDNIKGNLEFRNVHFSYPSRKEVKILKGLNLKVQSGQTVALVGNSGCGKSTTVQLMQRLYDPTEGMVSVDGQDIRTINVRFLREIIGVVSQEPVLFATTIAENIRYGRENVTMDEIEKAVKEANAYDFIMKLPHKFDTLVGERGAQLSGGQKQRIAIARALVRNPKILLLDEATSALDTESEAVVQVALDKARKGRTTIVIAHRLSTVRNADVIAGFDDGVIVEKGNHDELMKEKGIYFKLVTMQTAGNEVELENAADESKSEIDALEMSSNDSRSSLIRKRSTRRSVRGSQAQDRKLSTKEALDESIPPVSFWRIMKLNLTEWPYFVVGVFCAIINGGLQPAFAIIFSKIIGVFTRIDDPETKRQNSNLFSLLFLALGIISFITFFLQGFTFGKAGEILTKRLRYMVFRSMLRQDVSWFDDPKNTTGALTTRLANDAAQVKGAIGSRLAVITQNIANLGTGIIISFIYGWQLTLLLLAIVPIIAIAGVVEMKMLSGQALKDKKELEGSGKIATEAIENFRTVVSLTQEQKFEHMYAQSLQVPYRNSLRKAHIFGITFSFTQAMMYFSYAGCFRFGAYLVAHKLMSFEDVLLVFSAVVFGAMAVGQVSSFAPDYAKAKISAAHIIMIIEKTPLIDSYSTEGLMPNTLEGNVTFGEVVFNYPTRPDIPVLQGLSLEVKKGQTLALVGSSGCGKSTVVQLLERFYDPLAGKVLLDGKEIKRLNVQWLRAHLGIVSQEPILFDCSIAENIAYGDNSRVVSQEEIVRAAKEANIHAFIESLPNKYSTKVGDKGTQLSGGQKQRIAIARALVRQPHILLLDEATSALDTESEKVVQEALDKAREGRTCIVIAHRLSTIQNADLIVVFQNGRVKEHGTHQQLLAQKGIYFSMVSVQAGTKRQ

Another data set has as its system KB-V1. The data set is described as follows: Induction of apoptosis in human KBV1 cells assessed as necrotic cells at 1 uM after 48 hrs by Annexin V-FITC/propidium iodide staining based FACS analysis (reference value: 1%). It is filed as functional.
In data set [19] the target is Multidrug resistance-associated protein 1 (Homo sapiens, UniProt P33527). The experiment in a line: Inhibition of human ABCC1 transfected in HEK293 cells assessed as potentiation of etoposide-induced cytotoxicity by measuring etoposide resistance ratio at 500 nM after 72 hrs by CCK8 assay relative to parental HEK293 cells (reference value: 350). It is filed as cell-based. As to conditions: hek293, 72 h, 0.5 µM.
Chain of Multidrug resistance-associated protein 1 (P33527 whole entry): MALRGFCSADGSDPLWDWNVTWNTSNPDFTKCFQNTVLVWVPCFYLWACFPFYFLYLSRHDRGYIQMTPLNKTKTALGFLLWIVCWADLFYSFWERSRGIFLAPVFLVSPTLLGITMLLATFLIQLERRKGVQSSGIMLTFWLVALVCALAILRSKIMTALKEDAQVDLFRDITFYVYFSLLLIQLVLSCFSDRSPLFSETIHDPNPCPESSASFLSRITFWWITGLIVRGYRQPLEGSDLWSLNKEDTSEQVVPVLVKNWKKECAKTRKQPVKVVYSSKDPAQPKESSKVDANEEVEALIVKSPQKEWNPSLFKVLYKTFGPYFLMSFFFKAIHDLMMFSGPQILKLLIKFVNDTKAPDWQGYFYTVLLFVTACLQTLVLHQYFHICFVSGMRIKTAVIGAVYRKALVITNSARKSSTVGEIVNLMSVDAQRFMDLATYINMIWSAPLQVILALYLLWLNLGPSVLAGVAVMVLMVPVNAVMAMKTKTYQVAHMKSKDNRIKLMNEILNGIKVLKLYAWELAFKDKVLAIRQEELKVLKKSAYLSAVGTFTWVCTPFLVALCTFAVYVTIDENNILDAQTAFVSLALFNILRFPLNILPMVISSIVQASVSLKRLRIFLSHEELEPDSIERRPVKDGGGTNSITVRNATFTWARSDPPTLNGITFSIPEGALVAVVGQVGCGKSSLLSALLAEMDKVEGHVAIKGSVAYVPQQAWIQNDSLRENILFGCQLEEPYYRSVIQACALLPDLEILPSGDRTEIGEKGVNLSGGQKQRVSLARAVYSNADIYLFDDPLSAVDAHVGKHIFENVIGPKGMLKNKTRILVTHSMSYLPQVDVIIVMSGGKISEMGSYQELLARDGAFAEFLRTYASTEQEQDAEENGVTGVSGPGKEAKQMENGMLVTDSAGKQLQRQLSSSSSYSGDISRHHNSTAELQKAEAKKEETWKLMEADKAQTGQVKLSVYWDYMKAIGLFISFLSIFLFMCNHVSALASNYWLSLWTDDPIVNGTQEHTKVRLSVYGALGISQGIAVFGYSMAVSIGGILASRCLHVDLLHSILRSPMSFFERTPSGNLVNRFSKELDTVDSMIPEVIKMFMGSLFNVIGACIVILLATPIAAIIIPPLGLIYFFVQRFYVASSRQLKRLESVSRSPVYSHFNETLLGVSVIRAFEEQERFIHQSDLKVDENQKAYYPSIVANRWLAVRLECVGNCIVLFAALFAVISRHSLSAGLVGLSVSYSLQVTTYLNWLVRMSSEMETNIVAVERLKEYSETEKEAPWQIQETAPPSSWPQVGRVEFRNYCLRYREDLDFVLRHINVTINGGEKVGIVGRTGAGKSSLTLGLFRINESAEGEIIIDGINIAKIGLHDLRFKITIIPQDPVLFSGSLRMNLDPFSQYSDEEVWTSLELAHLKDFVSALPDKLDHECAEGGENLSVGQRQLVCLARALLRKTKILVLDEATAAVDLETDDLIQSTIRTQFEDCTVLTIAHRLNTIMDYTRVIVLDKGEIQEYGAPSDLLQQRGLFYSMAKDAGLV

Data set [20] is described as follows: Cytotoxicity against HEK293 cells assessed as reduction in cell viability at 1 uM after 72 hrs by CCK8 assay. It counts as toxicity, cell-based. Particulars: human, hek293, 72 h.

T1 sequence (P08183 whole entry): as the sequence (P08183 whole entry) above

As for `COc1ccc2cc1Oc1ccc(cc1)C[C@H]1c3cc(c(OC)cc3CCN1C)Oc1c(OC)c(OC)c(OC)c3c1[C@H](C2)N(C)CC3` [HERNANDEZINE], the Ratio turned out to be 2 in [1]; 505 in data set [2]; 196 in data set [3]; 21 in data set [4]; 325 in data set [7]; 31 in data set [8]. Moreover, the Ratio stood at 169 in data set [10]; 13 in data set [13]; 16 in data set [17]; 5 in data set [18]; 547 in [19]. Moreover, the IC50 in [5] was 300 nM. The “inhibition (INH)” value in data set [5] (human, hek293) is “Dose-dependent effect”; in data set [9] it was “Active”; in data set [11], “Active”; in data set [15] it was “Active”; in data set [16] it was “Active”. Moreover, the Activity is recorded as 0.2% in the data set on KB 3-1 [6]; 5.1% with KB 3-1 [12]; 6.6% in the data set with KB 3-1 [14]; 1% in the data set on KB-V1; “Non-Toxic” in data set [20]. For the same molecule, at ABCB1 (P-glycoprotein), the fold induction amounted to 7.
